Results published in ChEMBL document CHEMBL1131071, “Design and synthesis of brefeldin A sulfide derivatives as prodrug candidates with enhanced aqueous solubilities” (1998).

Assays:
Assay type in all cases: functional
Conditions in all cases: Homo sapiens
SF-539 = assay: Cytotoxicity against CNS SF-539 cancer cell cultures.
How it was run: (§1)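 Human cancer cell lines from a panel of about 55, incubated with compound for 72 h (3-day incubation). Values are single determinations or, where given with population standard deviation, two determinations.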

DU-145 = assay: Cytotoxicity against prostate DU-145 cancer cell cultures.; how it was run: as §1
HOP-62 = assay: Cytotoxicity against lung HOP-62 cancer cell cultures.; how it was run: as §1
HCT-116 = assay: Cytotoxicity against colon HCT116 cancer cell cultures.; how it was run: as §1
OVCAR-3 = assay: Cytotoxicity against ovarian OVCAR-3 cancer cell cultures.; how it was run: as §1
SN12C = assay: Cytotoxicity against renal SN12C cancer cell cultures.; how it was run: as §1
UACC-62 = assay: Cytotoxicity against melanoma UACC-62 cancer cell cultures.; how it was run: as §1
MDA-MB-435 = assay: Cytotoxicity against breast MDA-MB-435 cancer cell cultures.; how it was run: as §1

Row | Compound | GI50 (SF-539) [µM] | GI50 (DU-145) [µM] | GI50 (HOP-62) [µM] | GI50 (HCT-116) [µM] | GI50 (OVCAR-3) [µM] | GI50 (SN12C) [µM] | GI50 (UACC-62) [µM] | GI50 (MDA-MB-435) [µM]
1 | C[C@H]1CCC/C=C/[C@@H]2C[C@H](O)C[C@H]2[C@H](O)[C@H](SCC(=O)O)CC(=O)O1 | 34 | 38 | 30 | 23 | 30 | 39 | 33 | 42
2 | COC(=O)CS[C@@H]1CC(=O)O[C@@H](C)CCC/C=C/[C@@H]2C[C@H](O)C[C@H]2[C@@H]1O | 24 | 30 | 28 | 19 | 27 | 32 | 6.8 | 30
3 | COC(=O)CS(=O)(=O)[C@@H]1CC(=O)O[C@@H](C)CCC/C=C/[C@@H]2C[C@H](O)C[C@H]2[C@@H]1O | – | 6 | 5.1 | 3.7 | 3.2 | 3.3 | 5 | 5.5
4 | COc1ccc(S[C@@H]2CC(=O)O[C@@H](C)CCC/C=C/[C@@H]3C[C@H](O)C[C@H]3[C@@H]2O)cc1 | 26 | 36 | 24 | 33 | 22 | 30 | 29 | 19
5 | C[C@H]1CCC/C=C/[C@@H]2C[C@H](O)C[C@H]2[C@H](O)[C@H](SCC(O)CO)CC(=O)O1 (stereo not given in full) | 32 | 18 | 33 | 36 | 22 | 34 | 16 | 36
6 | C[C@H]1CCC/C=C/[C@@H]2C[C@H](OC(=O)CCCC(=O)O)C[C@H]2[C@H](O)/C=C/C(=O)O1 | 22 | 30 | 33 | 21 | 20 | 32 | – | 11
7 | C[C@H]1CCC/C=C/[C@@H]2C[C@H](OC(=O)CCC(=O)O)C[C@H]2[C@H](O)/C=C/C(=O)O1 | – | 6.8 | 3.4 | 17 | 3.3 | – | 1.9 | –
8 | C[C@H]1CCC/C=C/[C@@H]2C[C@H](O)C[C@H]2[C@H](O)C(O)C(O)C(=O)O1 (stereo not given in full) | 0.68 | 6.7 | 5 | 3.4 | 2.4 | 2.7 | 1.6 | 3.8
9 | C[C@H]1CCC/C=C/[C@@H]2C[C@H](OC(=O)CCC(=O)O)C[C@H]2[C@H](OC(=O)CCC(=O)O)/C=C/C(=O)O1 | > 100 | > 100 | > 100 | > 100 | > 100 | > 100 | > 100 | > 100
10 | C[C@H]1CCC/C=C/[C@@H]2C[C@H](O)C[C@H]2[C@H](O)[C@H](SCCN)CC(=O)O1 | 4.9 | – | 3.9 | 3.5 | 2.2 | – | 2.7 | 3.3
11 | C[C@H]1CCC/C=C/[C@@H]2C[C@H](O)C[C@H]2[C@H](O)[C@H](Sc2ccc(O)cc2)CC(=O)O1 | 5.1 | 6.3 | 3.2 | 2.5 | 2.4 | 4.4 | 4.8 | 3.3
12 | C[C@H]1CCC/C=C/[C@@H]2C[C@H](O)C[C@H]2[C@H](O)[C@H]([S+]([O-])CCN)CC(=O)O1 (stereo not given in full) | 0.02 | 0.17 | 0.15 | 0.086 | 0.082 | 0.12 | 0.021 | 0.055
13 | C[C@H]1CCC/C=C/[C@@H]2C[C@H](O)C[C@H]2[C@H](O)[C@H]([S+]([O-])CCO)CC(=O)O1 (stereo not given in full) | 0.058 | 0.26 | 0.29 | 0.21 | 0.19 | 0.65 | 0.064 | 0.09
14 | C[C@H]1CCC/C=C/[C@@H]2C[C@H](O)C[C@H]2[C@H](O)[C@H](SCCN(C)C)CC(=O)O1 | 0.39 | 2.4 | 0.54 | 0.75 | 0.54 | 1.4 | 0.43 | 0.5
15 | C[C@H]1CCC/C=C/[C@@H]2C[C@H](O)C[C@H]2[C@H](O)[C@H]([S+]([O-])c2ccc(O)cc2)CC(=O)O1 (stereo not given in full) | 0.017 | 0.118 | 0.088 | 0.026 | 0.025 | 0.05 | 0.03 | 0.042
16 | C[C@H]1CCC/C=C/[C@@H]2C[C@H](O)C[C@H]2[C@H](O)[C@H]([S+]([O-])CC(N)C(=O)O)CC(=O)O1 (stereo not given in full) | 0.039 | 0.43 | 0.7 | 0.089 | 0.05 | 0.16 | 0.038 | 0.05
17 | C[C@H]1CCC/C=C/[C@@H]2C[C@H](O)C[C@H]2[C@H](O)[C@H]([S+]([O-])CCN(C)C)CC(=O)O1 (stereo not given in full) | 0.3 | 0.48 | 0.35 | 0.28 | 0.14 | 0.15 | 0.071 | 0.41
18 | C[C@H]1CCC/C=C/[C@@H]2C[C@H](OC(=O)CCCC(=O)O)C[C@H]2[C@H](OC(=O)CCCC(=O)O)/C=C/C(=O)O1 | > 100 | > 100 | > 100 | > 100 | > 100 | > 100 | > 100 | > 100
19 | C[C@H]1CCC/C=C/[C@@H]2C[C@H](O)C[C@H]2[C@H](O)[C@H](SCCO)CC(=O)O1 | 23 | 30 | 34 | 19 | 27 | 33 | 40 | 34
